Results from ChEMBL document CHEMBL5120825, “The azulene scaffold from a medicinal chemist's perspective: Physicochemical and in vitro parameters relevant for drug discovery” (Eur J Med Chem, 2022).
pIC50: −log10 of the molar value. Converted amounts (≈) assume the structure as drawn.

What was measured:
Cytochrome P450 3A4 = Cytochrome P450 3A4 (Homo sapiens, UniProt P08684); assay: Inhibition of CYP3A4 in human liver microsomes using midazolam as substrate preincubated with compound followed by NADPH addition by LC-MS/MS analysis; type: ADME, Microsome
Sequence of Cytochrome P450 3A4 (P08684 whole entry): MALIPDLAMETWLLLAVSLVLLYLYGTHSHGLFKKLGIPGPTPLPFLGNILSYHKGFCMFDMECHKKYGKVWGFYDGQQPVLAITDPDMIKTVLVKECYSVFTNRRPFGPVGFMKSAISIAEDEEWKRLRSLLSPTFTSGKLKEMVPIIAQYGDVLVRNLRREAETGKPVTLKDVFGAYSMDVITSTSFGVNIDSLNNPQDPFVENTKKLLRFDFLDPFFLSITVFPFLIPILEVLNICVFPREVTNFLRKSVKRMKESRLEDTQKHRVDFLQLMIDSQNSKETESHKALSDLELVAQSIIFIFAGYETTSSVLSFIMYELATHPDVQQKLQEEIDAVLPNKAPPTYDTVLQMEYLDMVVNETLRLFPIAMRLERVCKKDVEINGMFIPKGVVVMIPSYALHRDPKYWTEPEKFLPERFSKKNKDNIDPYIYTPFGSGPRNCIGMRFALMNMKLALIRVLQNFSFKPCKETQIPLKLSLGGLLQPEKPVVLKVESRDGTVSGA

[1] = Octanol-water partition coefficient, logD of the compound at pH 11 by HPLC analysis; type: physicochemical; conditions: read-out: logD
[2] = Metabolic stability in human liver microsomes assessed as hepatic blood flow at 1 uM preincubated with compound followed by NADPH addition by LC-MS/MS analysis; type: ADME, Microsome; conditions: read-out: QH
[3] = Photostability of the compound at pH 7.2 assessed as compound degradation administered as solution irradiated with sun light and measured after 7 days by HPLC analysis; type: physicochemical; conditions: time 7 day, read-out: Drug degradation
How it was run: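 Compound in solution was kept for 7 days under "mild" light-stress conditions, with no pH adjustment. The pH listed for each compound is the solution's own intrinsic pH. Result is % degradation of parent.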

Cytochrome P450 2C8 = molecular target: T1, Cytochrome P450 2C8 (Homo sapiens, UniProt P10632); assay: Inhibition of CYP2C8 in human liver microsomes using amodiaquine as substrate preincubated with compound followed by NADPH addition by LC-MS/MS analysis; type: ADME, Microsome
T1 sequence (P10632 whole entry): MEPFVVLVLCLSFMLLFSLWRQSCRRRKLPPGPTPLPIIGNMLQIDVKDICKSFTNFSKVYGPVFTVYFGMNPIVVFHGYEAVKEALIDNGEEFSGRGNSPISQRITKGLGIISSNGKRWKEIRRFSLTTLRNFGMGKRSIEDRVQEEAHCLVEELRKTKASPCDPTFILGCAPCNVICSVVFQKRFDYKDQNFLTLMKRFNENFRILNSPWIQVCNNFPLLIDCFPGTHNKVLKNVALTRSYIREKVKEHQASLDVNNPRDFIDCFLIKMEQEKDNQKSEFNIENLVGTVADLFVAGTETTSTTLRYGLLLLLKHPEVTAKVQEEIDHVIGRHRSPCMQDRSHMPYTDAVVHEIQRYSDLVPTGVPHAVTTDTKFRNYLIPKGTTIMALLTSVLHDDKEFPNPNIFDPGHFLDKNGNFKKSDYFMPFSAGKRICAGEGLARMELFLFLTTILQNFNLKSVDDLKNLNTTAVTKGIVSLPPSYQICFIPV

[4] = Photostability of the compound assessed as compound degradation administered as solid irradiated with sun light and measured after 7 days by HPLC analysis
[5] = Octanol-water partition coefficient, logD of the compound at pH 2 by HPLC analysis; type: physicochemical; conditions: read-out: logD
[6] = Aqueous solubility of the compound at pH 2.2 incubated for 24 hrs under shaking condition by LC-UV analysis; type: physicochemical; conditions: aqueous medium
How it was run: (§1)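 The highest concentration tested was 250 μM, so results are capped at that level. Values are reported in µg/ml.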

[7] = Aqueous solubility of the compound at pH 6.8 incubated for 24 hrs under shaking condition by LC-UV analysis; type: physicochemical; conditions: aqueous medium; how it was run: as §1
[8] = Permeability of the compound at pH 7.4 by PAMPA assay; type: ADME; conditions: read-out: permeability
Cytochrome P450 2C19 = Cytochrome P450 2C19 (Homo sapiens, UniProt P33261); assay: Inhibition of CYP2C19 in human liver microsomes using mephenytoin as substrate preincubated with compound followed by NADPH addition by LC-MS/MS analysis; type: ADME, Microsome
Sequence of Cytochrome P450 2C19 (P33261 whole entry): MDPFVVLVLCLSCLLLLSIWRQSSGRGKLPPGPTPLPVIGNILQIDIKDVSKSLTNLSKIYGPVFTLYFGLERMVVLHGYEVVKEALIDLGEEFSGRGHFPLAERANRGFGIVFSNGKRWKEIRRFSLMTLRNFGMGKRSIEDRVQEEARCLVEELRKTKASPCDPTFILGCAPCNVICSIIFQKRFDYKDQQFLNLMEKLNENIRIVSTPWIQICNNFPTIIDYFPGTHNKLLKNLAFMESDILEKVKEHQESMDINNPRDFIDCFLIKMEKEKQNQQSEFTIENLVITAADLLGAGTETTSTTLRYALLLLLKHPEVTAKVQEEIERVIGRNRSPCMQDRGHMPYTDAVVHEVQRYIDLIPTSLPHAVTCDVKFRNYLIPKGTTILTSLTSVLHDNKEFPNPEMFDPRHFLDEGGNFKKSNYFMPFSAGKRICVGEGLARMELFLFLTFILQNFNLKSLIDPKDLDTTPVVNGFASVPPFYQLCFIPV

Cytochrome P450 2D6 = Cytochrome P450 2D6 (Homo sapiens, UniProt P10635); assay: Inhibition of CYP2D6 in human liver microsomes using dextromethorphan as substrate preincubated with compound followed by NADPH addition by LC-MS/MS analysis; type: ADME, Microsome
Sequence of Cytochrome P450 2D6 (P10635 whole entry): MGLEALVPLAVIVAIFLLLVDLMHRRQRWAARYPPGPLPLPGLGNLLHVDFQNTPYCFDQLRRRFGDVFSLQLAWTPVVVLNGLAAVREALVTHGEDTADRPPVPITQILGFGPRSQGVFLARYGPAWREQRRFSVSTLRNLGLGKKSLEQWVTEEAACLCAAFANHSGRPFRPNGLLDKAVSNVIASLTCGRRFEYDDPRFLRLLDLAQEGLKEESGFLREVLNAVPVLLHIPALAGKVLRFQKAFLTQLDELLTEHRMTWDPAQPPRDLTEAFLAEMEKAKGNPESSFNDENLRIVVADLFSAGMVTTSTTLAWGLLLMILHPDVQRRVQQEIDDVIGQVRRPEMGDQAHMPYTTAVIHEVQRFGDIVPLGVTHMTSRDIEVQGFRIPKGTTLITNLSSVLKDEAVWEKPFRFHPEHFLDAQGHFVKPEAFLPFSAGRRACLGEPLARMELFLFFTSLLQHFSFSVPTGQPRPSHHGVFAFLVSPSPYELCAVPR

[9] = Lipophilicity, logP of the compound; type: physicochemical; conditions: octanol/water; read-out: logP
[10] = Aqueous solubility of the compound at pH 4.5 incubated for 24 hrs under shaking condition by LC-UV analysis; type: physicochemical; conditions: aqueous medium; how it was run: as §1
Cytochrome P450 2C9 = Cytochrome P450 2C9 (Homo sapiens, UniProt P11712); assay: Inhibition of CYP2C9 in human liver microsomes using diclofenac as substrate preincubated with compound followed by NADPH addition by LC-MS/MS analysis; type: ADME, Microsome
Sequence of Cytochrome P450 2C9 (P11712 whole entry): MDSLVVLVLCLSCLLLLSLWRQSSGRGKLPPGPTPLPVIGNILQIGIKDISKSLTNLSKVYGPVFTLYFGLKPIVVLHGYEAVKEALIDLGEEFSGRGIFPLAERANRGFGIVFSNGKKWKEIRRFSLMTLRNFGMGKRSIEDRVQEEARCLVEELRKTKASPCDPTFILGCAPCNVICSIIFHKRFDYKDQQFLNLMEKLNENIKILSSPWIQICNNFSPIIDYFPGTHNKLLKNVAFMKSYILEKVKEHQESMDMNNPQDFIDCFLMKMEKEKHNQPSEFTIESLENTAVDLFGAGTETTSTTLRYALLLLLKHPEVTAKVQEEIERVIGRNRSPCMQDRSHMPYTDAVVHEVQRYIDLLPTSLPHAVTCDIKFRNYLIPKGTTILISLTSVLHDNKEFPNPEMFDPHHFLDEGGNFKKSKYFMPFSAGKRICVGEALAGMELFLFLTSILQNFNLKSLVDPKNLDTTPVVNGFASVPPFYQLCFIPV

In the case of CN1CCN(C(=O)c2ccc3ccc(C(=O)c4ccccc4)c-3cc2)CC1, the pIC50 (Cytochrome P450 3A4) was < 4.30, the logD [1] was 1.2 and the hepatic extraction ratio at 1 µM [2] was 0.48. For the same compound, the degraded at 168 h [3] was < 0.5%, the pIC50 (Cytochrome P450 2C8) was < 4.30 and the degraded at 168 h [4] was < 0.5%. The logD [5] was 1.2, the solubility thermodynamic at 24 h [6] was > 90 µg/mL and the solubility thermodynamic at 24 h [7] was > 73 µg/mL. The Papp [8] was 8.4 ×10⁻⁶ cm/s, the pIC50 (Cytochrome P450 2C19) was < 4.30 and the pIC50 (Cytochrome P450 2D6) was < 4.30. For the same compound, the logP [9] was 3, the solubility thermodynamic at 24 h [10] was 67 µg/mL (≈ 187 µM) and the pIC50 (Cytochrome P450 2C9) was 4.41.
